From ChEMBL document CHEMBL1149648, “Norcantharimides, synthesis and anticancer activity: Synthesis of new norcantharidin analogues and their anticancer evaluation” (2007)

Key:
Assay type in all cases: functional
[1] = Cytotoxicity against human SJG2 cells after 72 hrs by MTT assay; conditions: SJ-G2, 72 h
In short: (§1)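 Cells were grown in DMEM with 10% FBS, bicarbonate, penicillin/streptomycin and 4 mM glutamine at 37 °C under 5% CO2. Log-phase cells were plated in duplicate at 2500–4000 cells/well. After 24 h, medium with or without agent was added (stocks in DMSO or water). Growth inhibition was read by MTT at 540 nm after 72 h continuous exposure. Values are means (SEM) of 3–6 experiments.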

[2] = test system: NCI-H460; assay: Cytotoxicity against human H460 cells after 72 hrs by MTT assay; conditions: NCI-H460, 72 h; in short: as §1
[3] = test system: A2780; assay: Cytotoxicity against human A2780 cells after 72 hrs by MTT assay; conditions: A2780, 72 h; in short: as §1
[4] = test system: A-431; assay: Cytotoxicity against human A431 cells after 72 hrs by MTT assay; conditions: A-431, 72 h; in short: as §1
[5] = test system: DU-145; assay: Cytotoxicity against human DU145 cells after 72 hrs by MTT assay; conditions: DU-145, 72 h; in short: as §1
[6] = test system: SW480; assay: Cytotoxicity against human SW480 cells after 72 hrs by MTT assay; conditions: SW480, 72 h; in short: as §1
[7] = test system: MCF7; assay: Cytotoxicity against human MCF7 cells after 72 hrs by MTT assay; conditions: MCF7, 72 h; in short: as §1
[8] = test system: HT-29; assay: Cytotoxicity against human HT29 cells after 72 hrs by MTT assay; conditions: HT-29, 72 h; in short: as §1
[9] = Cytotoxicity against human BE2C cells after 72 hrs by MTT assay; conditions: BE(2)-C
In short: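 Cells cultured in DMEM with 10% FBS, bicarbonate, penicillin, streptomycin and 4 mM glutamine at 37 °C, 5% CO2. Log-phase cells plated in duplicate at 2500–4000/well; test agent (DMSO stock) added 24 h later. After 72 h continuous exposure, MTT read at 540 nm; means of 3–6 experiments.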

[10] = test system: DU-145; assay: Cytotoxicity against human DU145 cells at 100 uM after 72 hrs by MTT assay; conditions: DU-145, 72 h
In short: (§2)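 Log-phase cells in DMEM with 10% FBS (37 °C, 5% CO2) were plated in duplicate at 2500–4000 cells/well. Agent was added 24 h later at a fixed final concentration of 100 µM and left for 72 h continuous exposure. Read-out was MTT absorbance at 540 nm, expressed as percent growth inhibition, where 100% means total growth inhibition.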

[11] = test system: SW480; assay: Cytotoxicity against human SW480 cells at 100 uM after 72 hrs by MTT assay; conditions: SW480, 72 h; in short: as §2
[12] = test system: A2780; assay: Cytotoxicity against human A2780 cells at 100 uM after 72 hrs by MTT assay; conditions: A2780, 72 h; in short: as §2
[13] = test system: A-431; assay: Cytotoxicity against human A431 cells at 100 uM after 72 hrs by MTT assay; conditions: A-431, 72 h; in short: as §2
[14] = test system: NCI-H460; assay: Cytotoxicity against human H460 cells at 100 uM after 72 hrs by MTT assay; conditions: NCI-H460, 72 h; in short: as §2
[15] = test system: HT-29; assay: Cytotoxicity against human HT29 cells at 100 uM after 72 hrs by MTT assay; conditions: HT-29, 72 h; in short: as §2
[16] = test system: MCF7; assay: Cytotoxicity against human MCF7 cells at 100 uM after 72 hrs by MTT assay; conditions: MCF7, 72 h; in short: as §2
[17] = Cytotoxicity against human BE2C cells at 100 uM after 72 hrs by MTT assay; conditions: BE(2)-C; in short: as §2
[18] = Cytotoxicity against human SJG2 cells at 100 uM after 72 hrs by MTT assay; conditions: SJ-G2, 72 h; in short: as §2

SMILES	GI50 [1] [µM]	GI50 [2] [µM]	GI50 [3] [µM]	GI50 [4] [µM]	GI50 [5] [µM]	GI50 [6] [µM]	GI50 [7] [µM]	GI50 [8] [µM]	GI50 [9] [µM]	inhibition at 100 µM [10] [%]	inhibition at 100 µM [11] [%]	inhibition at 100 µM [12] [%]	inhibition at 100 µM [13] [%]	inhibition at 100 µM [14] [%]	inhibition at 100 µM [15] [%]	inhibition at 100 µM [16] [%]	inhibition at 100 µM [17] [%]	inhibition at 100 µM [18] [%]
O=C1OC(=O)C2C3CCC(O3)C12 (stereo not drawn) [DEMETHYL-CANTHARIDIN]	23	45	38	31	28	44	68	57	43	–	–	–	–	–	–	–	–	–
C[C@@]12C(=O)OC(=O)[C@]1(C)[C@H]1CC[C@@H]2O1 [CANTHARIDIN]	1.7	3.3	4.4	2.9	2.1	4.5	7.5	3.2	3.7	–	–	–	–	–	–	–	–	–
C=CCN1C(=O)[C@@H]2[C@H](C1=O)[C@@H]1CC[C@H]2O1	–	–	–	–	–	–	80	–	–	15	50	67	32	20	19	96	62	2
O=C1[C@@H]2[C@H](C(=O)N1c1ccc([N+](=O)[O-])cc1)[C@@H]1CC[C@H]2O1	–	–	–	–	–	–	–	–	–	13	44	53	13	37	60	> 100	45	23
CCCN1C(=O)[C@@H]2[C@H](C1=O)[C@@H]1CC[C@H]2O1	–	–	–	–	–	–	–	–	–	< 10	45	< 10	< 10	< 10	16	< 10	< 10	< 10
O=C(O)CCCCCN1C(=O)[C@@H]2[C@H](C1=O)[C@@H]1CC[C@H]2O1	–	–	–	–	–	–	–	–	–	12	11	52	11	12	14	47	22	< 10
O=C1[C@@H]2[C@H](C(=O)N1CC1CO1)[C@@H]1CC[C@H]2O1 (stereo partly drawn)	–	–	–	–	–	–	–	–	–	22	30	40	40	17	25	10	20	25
O=C1[C@@H]2[C@H](C(=O)N1CC(O)CO)[C@@H]1CC[C@H]2O1 (stereo partly drawn)	> 100	> 100	59	> 100	> 100	62	46	> 100	–	67	69	> 100	60	32	39	> 100	73	27
CCCCN1C(=O)[C@@H]2[C@H](C1=O)[C@@H]1CC[C@H]2O1	–	–	–	–	–	–	–	–	–	< 10	< 10	< 10	< 10	< 10	< 10	< 10	< 10	< 10
O=C1[C@@H]2[C@H](C(=O)N1CCCN1C(=O)[C@@H]3[C@H](C1=O)[C@@H]1CC[C@H]3O1)[C@@H]1CC[C@H]2O1	–	–	–	–	–	–	–	–	–	13	16	31	10	18	10	52	10	10
CCCCCCN1C(=O)[C@@H]2[C@H](C1=O)[C@@H]1CC[C@H]2O1	–	–	–	–	–	–	–	–	–	< 10	< 10	< 10	< 10	< 10	< 10	< 10	< 10	< 10
